The source of these data is paper PMC9097774 (International Journal of Oncology, 2022).

The conditions of data set [1]: cited from earlier work.
A further data set concerns HepG2 cells. Kind of data set: Glycolytic activity. The class given is cell-based, human. The note with it: cell culture supernatant; Fig. S1. In outline:
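Glucose remaining and lactate released into the cell culture supernatant were measured with a blood gas analyser.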

Data set [2] has as its system p53 phosphorylation in HepG2 and Huh7 cells. Kind of data set: Western blotting of p53 and phosphorylated p53. The class given is cell-based, human. The settings on record: 24 h; BB 0.6 and 1.2 µM; Vs 4.0 µM. In outline:
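HepG2 and Huh7 cells were treated 24 h in RPMI with test compound (0.6 or 1.2 µM) or reference HDAC inhibitor (4.0 µM). Whole-cell extracts were made in SDS/deoxycholate/NP-40 buffer with protease inhibitors. Samples of 30 µg protein were run on 7.5% or 12% SDS-PAGE and blotted to PVDF. Blots were milk-blocked, given primary antibody overnight at 4°C, then HRP secondary (1:10,000) for 1 h. Tubulin served as loading control.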
On the technique in general: A western blot detects proteins with antibodies after separation by electrophoresis.

Data set [3] deals with GLUT2 expression in HepG2 and Huh7 cells. Nature of the data set: Western blotting of GLUT2. It counts as cell-based, human. The settings on record: Fig. S1.
For the next data set, the target named is HDAC1 (Homo sapiens, UniProt Q13547). Nature of the data set: Cell free fluorogenic HDAC assay. It counts as biochemical. The note with it: IC50 and two-fold IC50 concentrations; control set to 100%.
Chain of HDAC1 (Q13547 whole entry): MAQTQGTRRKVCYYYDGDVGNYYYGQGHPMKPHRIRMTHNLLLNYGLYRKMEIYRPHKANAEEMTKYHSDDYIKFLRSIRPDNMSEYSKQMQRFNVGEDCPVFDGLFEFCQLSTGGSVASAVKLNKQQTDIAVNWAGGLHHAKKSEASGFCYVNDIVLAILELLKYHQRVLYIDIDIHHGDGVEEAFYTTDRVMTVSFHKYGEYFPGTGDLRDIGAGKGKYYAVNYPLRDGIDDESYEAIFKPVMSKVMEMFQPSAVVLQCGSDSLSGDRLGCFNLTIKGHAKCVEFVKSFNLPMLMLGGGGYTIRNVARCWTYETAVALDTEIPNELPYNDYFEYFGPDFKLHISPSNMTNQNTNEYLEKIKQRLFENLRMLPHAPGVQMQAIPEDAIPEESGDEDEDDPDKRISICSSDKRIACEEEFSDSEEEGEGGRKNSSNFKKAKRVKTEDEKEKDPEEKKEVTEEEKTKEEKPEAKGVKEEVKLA

Regarding `CNC(=O)c1cc(Oc2ccc(NC(=O)Nc3ccc(Cl)c(C(F)(F)F)c3)cc2)ccn1` [sorafenib], in data set [1], the therapeutic concentration is ~ 8 µM.
In the case of `O=C(CCCCCCC(=O)Nc1ccccc1)NO` [vorinostat], in the data set on HepG2 cells, the “glycolytic activity (glucose consumption, lactate production)” value is on record as “no such reduction in glycolytic activity could be observed”. Besides, the “phosphorylation of p53” value in data set [2] is on record as “no increase in p53 phosphorylation”. Besides, the “Protein expression levels of GLUT2” value in data set [3] is given as “markedly reduced the expression of GLUT2”. For the same compound, on HDAC1, the “effect on activity of HDAC1” value is recorded as “potent inhibitory effects”.
